# Hits are enriched below; roughly 1.2% of the tested compounds scored in any of these assays.
# AF4-AF9 inh: MLL-AF4/AF9 protein interaction inhibition; AlphaScreen, biotin-AF4 peptide binding to FLAG-AF9; inhibition, % at 10 µM; 0.47% of 350,000 active; P42568; AID 651704;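 active = every replicate reaching a set inhibition limit, whatever the replicate mean, cut at about 25% in these data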;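 note: 0% = plate neutral control median and 100% = total signal loss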
# RAD52 anneal inh: inhibitors of human RAD52 DNA annealing. AID 651710. inhibition, % at 18.7 µM. recombinant RAD52 DNA annealing, FRET fluorescence. P43351. 0.46% of 360,000 active;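 active = every replicate showing at least 50% inhibition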
# N-glyco inh: N-linked glycosylation inhibition | D54 ERlucT glycosylation luciferase reporter, 24 h; percent of 100 nM tunicamycin response | reporter increase, % at 12.5 µM | 0.23% of 360,000 active | AID 588692;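 active = mean luciferase reporter signal, scaled so untreated is 0 and the glycosylation-blocking control 100, at or above a set limit in every replicate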;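 note: luciferase carries N-glycosylation sites so blocking glycosylation raises the light; 0% = median of neutral control wells and 100% = median of 100 nM tunicamycin wells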
# FN deposit inh: fibronectin deposition inhibition; 0.086% of 350,000 active; inhibition, % at 12.6 µM; AH1F fibroblasts, Alexa488-fibronectin deposition fluorescence, overnight;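 active = mean inhibition across replicates of 30% or more, regardless of how many single replicates reach that level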;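 note: positive control wells lacked labelled fibronectin entirely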
#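 Assay system: AH1F fibroblasts / Quantity: 10000 cells per well / Medium: DMEM plus 2% serum, read in PBS / Reagent: labelled fibronectin 24 nM / Dosing: single dose, pinned / Times: 1 h cell attachment, overnight exposure to compound and label / Signal: fluorescence, ex 485 nm, em 525 nm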
# RAD54 inh: blocks human RAD54 Holliday junction branch migration | inhibition, % at 10.4 µM | 0.14% of 360,000 active | FAM/BHQ fluorescence | Q92698 | AID 602329;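 active = mean normalized replicate activity at least 40 and at least half of replicates scoring 40 or more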;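 note: 0% = median of neutral control wells and 100% = median of positive control wells; inhibitors cause a drop in the FAM fluorescence signal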
# Target sequence (Q92698 whole entry, looked up): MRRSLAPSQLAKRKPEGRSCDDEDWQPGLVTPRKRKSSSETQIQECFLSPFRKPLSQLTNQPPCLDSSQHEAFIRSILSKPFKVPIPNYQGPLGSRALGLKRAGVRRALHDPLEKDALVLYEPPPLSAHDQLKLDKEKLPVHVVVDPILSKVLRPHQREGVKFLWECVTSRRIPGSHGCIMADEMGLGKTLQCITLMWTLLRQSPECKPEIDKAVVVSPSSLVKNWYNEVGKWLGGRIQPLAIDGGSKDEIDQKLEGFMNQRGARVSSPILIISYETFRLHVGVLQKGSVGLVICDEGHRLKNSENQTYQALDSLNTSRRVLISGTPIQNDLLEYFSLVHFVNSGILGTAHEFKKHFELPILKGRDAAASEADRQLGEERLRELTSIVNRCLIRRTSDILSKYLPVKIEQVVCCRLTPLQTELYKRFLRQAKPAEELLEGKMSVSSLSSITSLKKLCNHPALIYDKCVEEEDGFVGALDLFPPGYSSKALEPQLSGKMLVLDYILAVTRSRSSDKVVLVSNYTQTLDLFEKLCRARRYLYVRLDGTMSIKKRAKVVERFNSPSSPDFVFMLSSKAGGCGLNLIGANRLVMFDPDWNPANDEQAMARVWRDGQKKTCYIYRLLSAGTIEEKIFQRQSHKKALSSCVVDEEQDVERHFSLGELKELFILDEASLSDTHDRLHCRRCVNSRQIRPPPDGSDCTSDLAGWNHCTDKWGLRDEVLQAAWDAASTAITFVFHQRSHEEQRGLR
# NSD2 HMT inh: inhibitors of human histone methyltransferase NSD2 | O96028 | NSD2 peptide methylation, AlphaScreen, 120 min | 0.54% of 310,000 active | inhibition, % at 12.5 µM; in the data active = inhibition above about 50%
# AlphaScreen art: interferes with AlphaScreen signal, flagging NSD2 false positives | AID 1053174 | shares compounds with NSD2 HMT inh | 9.4% of 1,500 active | AlphaScreen artifact counterscreen, preloaded methylated H4 peptide | AC35, µM (top dose mostly 10 µM), without a hit: at the highest dose activity change, negative = signal loss; call rule not given here
# * = called active by the depositor; i = inactive; · = no result given; + = active, no number.
SMILES,AF4-AF9 inh,RAD52 anneal inh,N-glyco inh,FN deposit inh,RAD54 inh,NSD2 HMT inh,AlphaScreen art
Cc1ccc(-n2nc3c(=O)n(CC(=O)NCc4ccccc4)nc(C)c3c2C)cc1,-3,2,0,-12,7,80*,-1%
CC[n+]1c(/C=C/c2c[nH]c3ccccc23)ccc2cc(C)ccc21,26*,i,·,-118,·,108*,-15%
C[C@@H]1CN([C@H](C)CO)C(=O)c2cc(/C=C/c3ccccc3)cnc2O[C@@H]1CN(C)C(=O)c1ccccc1,4,16,·,-5,4,·,·
COCCNC(=O)C[C@H]1C[C@@H]2c3cc(NC(=O)COC)ccc3O[C@@H]2[C@@H](CO)O1,1,-3,·,-3,1,·,·
N#Cc1ccc(OCC(=O)NCCCn2ccnc2)cc1,6,-6,3,-2,9,63*,2%
O=C(CSc1cccc[n+]1[O-])Nc1cc(Cl)ccc1[N+](=O)[O-],-1,-9,0,7,·,-1,·
CC=Cc1ccc2n(c1=O)C[C@@H]1[C@@H](CO)[C@H](C(=O)NCc3ccccn3)[C@H]2N1CC1CC1 (mixture of isomers),1,-13,·,·,-12,·,·
O=C(C[C@@H]1CC[C@H]2[C@@H](COC[C@H](O)CN2C(=O)c2ccccn2)O1)NC1CCC1,-2,6,·,-5,1,·,·
O=C(CN(C(=O)c1csnn1)c1cccc2ccccc12)NCc1ccc(F)cc1,-2,-21,-4,-4,-2,-5,·
CCC(=O)N[C@@H]1C=C[C@@H](CC(=O)NCC2CC2)O[C@H]1CO,·,·,·,-1,·,·,·
COc1cccc(-c2ccc3c(c2)[C@@H]2[C@@H](CCN2C(=O)NC2CCCC2)[C@@H](CO)N3C)c1,5,-4,·,2,12,·,·
COc1ccccc1NC(=O)C(C)OC(=O)CCNS(=O)(=O)c1cccc(C(F)(F)F)c1 (centres undefined),2,-7,4,4,-18,105*,-3%
COc1ccc(C2=C(N)c3ccccc3C2=O)cc1,·,·,-3,7,-6,7,·
O=C(O)c1cc(NS(=O)(=O)c2ccc3ccccc3c2)ccc1O,-2,-16,-2,-4,-9,0,·
CCC(=C(c1ccccc1)c1ccc(OCCN(C)C)cc1)c1ccccc1,3,15,1,-4,-1,·,·
COc1cnc(-c2ccccn2)nc1Oc1cccc(C(F)(F)F)c1,-41,4,2,17,·,55*,-9%
NS(=O)(=O)c1ccc(NC2=CC(=O)C(=O)c3ccccc32)cc1,6,2,-7,11,-3,58*,-5%
Cc1cc2ccccn2c1C(=S)NC(=O)c1ccccc1,8,-3,-1,-1,-5,55*,10µM*
O=[N+]([O-])c1ccc(Sc2cccc[n+]2[O-])c2nonc12,·,-78,-24,51*,·,129*,7.8µM*
CCOc1ccc(-c2nnc(SCc3nc4ccccc4[nH]3)n2N)cc1,·,·,-1,·,-6,72*,-4%
O=C(O)c1ccc(NC2=C/C(=N/S(=O)(=O)c3cccs3)c3ccccc3C2=O)cc1,13,-6,3,-4,-6,·,·
C[C@@H]1CCCCO[C@@H](CN(C)Cc2ccc3c(c2)OCO3)[C@@H](C)CN([C@H](C)CO)C(=O)c2cc(NS(=O)(=O)c3ccc(Cl)cc3)ccc2O1,1,31,·,-11,-4,·,·
CCC(=O)N1CCC2(CC1)CN(Cc1cc(F)ccc1F)[C@H](CO)c1c2c2ccc(OC)cc2n1C,-1,-106,·,·,·,·,·
CN1CCN(C(=S)c2cn(Cc3ccccc3)c3ccccc23)CC1,12,-18,-3,-3,6,·,·
Cc1ccc(-c2ccc(/C=N/N=C3/NC(=O)C(CC(=O)O)S3)o2)c([N+](=O)[O-])c1 (centres undefined),·,·,4,6,-19,5,·
SMILES,AF4-AF9 inh,RAD52 anneal inh,N-glyco inh,FN deposit inh,RAD54 inh,NSD2 HMT inh,AlphaScreen art
CC(C)CC#Cc1ccc2c(c1)O[C@@H](CN(C)C(=O)c1cccnc1)[C@@H](C)CN([C@@H](C)CO)S2(=O)=O,8,-3,·,·,-12,·,·
CNC(=O)c1ccc(-c2cc(C(F)(F)F)nn2C)s1,0,-14,2,-11,-1,60*,-2%
CN(C)S(=O)(=O)c1ccc(NC(=O)CCNC(=O)c2ccco2)cc1,-2,-19,-1,-1,-7,59*,0%
Cc1cc([N+](=O)[O-])cc2c1NC(=O)C2(O)N1CCOCC1 (centres undefined),0,-13,-1,9,9,59*,2%
CCN(CC)CCCNc1nc(CN2CCOCC2)nc2sc3c(c12)CCC3,2,15,0,·,·,54*,3%
Cc1cc(-c2nc3ncccc3o2)ccc1NC(=O)c1ccc([N+](=O)[O-])o1,-7,-47,-1,·,3,2,·
CC(=O)Nc1ccc(Sc2ccccc2C(=O)O)cn1,-2,-13,2,-6,10,73*,-4%
C=CCN(CC=C)C(=S)Nc1ccc2nsnc2c1,1,-18,4,·,0,104*,7%
C[C@@H](O)C#Cc1cnc2c(c1)C(=O)N([C@@H](C)CO)C[C@H](C)[C@@H](CN(C)C(=O)Cc1ccccn1)O2,-4,-4,·,-3,3,·,·
COCCN(C(=O)CCC(=O)Nc1cc(C)on1)C(C(=O)NC(C)(C)C)c1ccccc1Cl (centres undefined),-1,-5,-2,0,7,140*,-6%
c1ccc(Nc2ccccc2Nc2ccccn2)nc1,-11,-3,2,·,·,4,·
O=C(NCCCN1CCCC1=O)Nc1ccc(Cl)cc1Cl,-5,-16,1,-11,-9,50*,0%
CCN(CC)CCCN(Cc1cc2cc(OC)ccc2[nH]c1=O)C(=O)Nc1ccc(F)cc1,·,·,-2,·,·,86*,-8%
CN1C(=O)c2cc(NC(=O)C3CC3)ccc2OC[C@@H]2O[C@H](CC(=O)NC3CCC3)CC[C@H]21,-2,1,·,5,-7,·,·
O=C(/C=C/c1ccco1)NC(=S)Nc1ccc(C(=O)O)cc1,-11,-90,0,1,·,66*,-5%
O=C(NCc1nnc(SCC(=O)N2CCc3ccccc32)o1)c1ccco1,-2,-12,5,-6,4,-3,·
CN(C)c1cccc2c1c(NC(=O)Nc1ccccc1)nn2C,-1,-6,1,8,·,88*,-1%
COc1ccccc1NC(=S)Nc1cccc2cnccc12,-2,-9,7,-9,·,82*,-1%
Cc1ccc(NC2=CC(=O)C(=O)c3ccccc32)cc1,·,·,-15,-5,4,65*,0%
COc1ccc(NC(=S)Nc2cccc3cnccc23)cc1,·,·,5,·,4,55*,4%
